# Source: PubChem BioAssay
# This excerpt belongs to a sample that is enriched for hits.
# G6PDH CS: inhibits Leuconostoc G6PDH, flagging false hits in G6PDH-based assays; AID 1020; inhibition, % at 5 µM; 200,000 compounds, 0.12% hits; Purified L. mesenteroides G6PDH, diaphorase/resazurin coupled fluorescence, 45 min
# PfGluPho inh: PfG6PD (Plasmodium falciparum) enzyme inhibition; PfGluPho enzyme, NADPH resazurin-diaphorase fluorescence; inhibition, % at 20 µM; 350,000 compounds, 0.78% hits; AID 504690;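 active = inhibition reaching at least a set limit at 20 µM in the primary screen, cut at about 59% in these data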
# Diaphorase inh: diaphorase inhibition or chemical oxidation counter-screen; 190,000 compounds, 0.69% hits; diaphorase resazurin-to-resorufin fluorescence, NADH, 16 min; bacterial (C. kluyveri) enzyme, not human; inhibition, % at 20 µM;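 active = primary screen inhibition at 20 µM above a set limit, cut at about 50% in these data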
#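 System: Bacterial diaphorase enzyme (C. kluyveri) | Incubation: 16-min room-temperature incubation before reading | Benchmarks: No-NADH positive control and DMSO neutral control | Measured by: Resorufin fluorescence 544/590 nm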
# Diaphorase act: diaphorase activation or chemical reduction counter-screen. AID 1229. Diaphorase/resazurin coupled assay, resorufin fluorescence, 16 min; stronger effect = higher value; 1 = vehicle wells, 0 = NADH-free wells. 190,000 compounds, 0.005% hits. activation factor at 20 µM;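 active = diaphorase activity raised at least twofold by the compound at 20 µM; inactive = activation factor below 2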
#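 test system = bacterial diaphorase enzyme (C. kluyveri) | quantity = enzyme 0.07 U/mL final | reagent = NADH substrate 0.114 mM plus resazurin dye 0.1 mM, final | incubation = 16 min enzyme reaction, ambient temperature | buffer or medium = HEPES pH 7.4 buffer with MgCl2 and Tween 20 | signal = fluorescence of resorufin, 544 nm excitation, 590 nm emission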
# L major viab: inhibitors of Leishmania major promastigote growth; 200,000 compounds, 9% hits; AID 1063; Leishmania major promastigotes, resazurin fluorescence viability; inhibition, % at 10 µM;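 note: promastigotes grown with compound for 44 hours at 28 °C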
# Redox H2O2 prof: compounds producing H2O2 with reducing agent – biochemical, NIH compound library profiling, artefact control for MLSCN library redox annotation, primary screen. DTT-dependent redox cycling H2O2, phenol red/HRP absorbance; 100% = 100 µM peroxide control, 0% = buffer. activation, % at 10 µM. 200,000 compounds, 0.03% hits;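 active = activation of at least 50% relative to the plate's high and low controls in the primary single-dose screen; inactive = activation below 50%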;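 note: compound incubated with DTT at 0.8 mM final as the reducing agent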
# Hits are given with their value; i = inactive; nt = not tested or not shown. Cut-off read from the data, not from the text of the source, unless noted: active = inhibition above about 50%; inactive = the rest.
SMILES,G6PDH CS,PfGluPho inh,Diaphorase inh,Diaphorase act,L major viab,Redox H2O2 prof
CSCCC(NC(=O)c1ccccc1Cl)C(=O)Nc1ccc(C)c(S(=O)(=O)N2CCOCC2)c1 (stereo not drawn),nt,i,nt,nt,nt,nt
CCCCn1c(=N)n(CCOc2ccc(C)cc2)c2ccccc21,i,i,i,i,97,i
COc1cccc(CC2CC(=O)N(CCc3ccc4c(c3)OCO4)C2=O)c1 (stereo not drawn),i,i,i,i,i,i
O=C(C[n+]1cccc(NC(=O)c2ccccc2)c1)c1ccc(NC(=O)c2ccccc2)cc1,i,i,i,i,71.5,i
N=C1C=CC=C2C1=NC1(CCCCC1)N2O,i,i,64,i,i,i
CC[n+]1c(/C=C2\C=C(C)CC(C)C2)sc2ccccc21 (stereo not drawn),i,i,i,i,100,i
CC(Nc1nc(-c2cccnc2)nc2ccccc12)c1ccc(F)cc1 (stereo not drawn),nt,i,nt,nt,nt,nt
CC1CCCN(C(=O)CNC(=O)c2ccco2)C1 (stereo not drawn),nt,i,nt,nt,nt,nt
CCOC(=O)Cn1nnnc1C(C(C)C)N(Cc1cccs1)Cc1cc2cc(C)ccc2[nH]c1=O (stereo not drawn),i,i,i,i,i,i
O=C(CN1CCCC1)Nc1ccc(-c2nc3cc(NC(=O)CN4CCCC4)ccc3o2)cc1,i,i,i,i,100.5,i
O=[N+]([O-])c1ccccc1/C=C/C=N/n1c(-c2ccccc2)n[nH]c1=S,i,i,68.2,i,i,i
Cc1ccc2c(c1C)OC(=O)CC2c1ccccc1 (stereo not drawn),nt,i,nt,nt,nt,nt
Cn1c(-c2ccc(F)cc2)cnc1NCc1cc2c(cc1[N+](=O)[O-])OCO2,i,i,i,i,99,i
CN1C(=O)/C(=C/c2ccc(OCc3ccccc3F)cc2)N(C)C1=S,nt,i,nt,nt,nt,nt
Fc1ccc(COc2ccccc2CNCc2ccncc2)cc1,i,i,i,i,98,i
CCN1CCN(C(=O)N2CCOCC2)CC1,i,i,i,i,i,i
C[C@@H]1CCCCO[C@H](CN(C)Cc2ccc(C(F)(F)F)cc2)[C@@H](C)CN([C@H](C)CO)C(=O)c2cc(NS(=O)(=O)c3cn(C)cn3)ccc2O1,nt,i,nt,nt,nt,nt
CC(=O)c1ccc(NC(=O)Cn2nc(C)c([N+](=O)[O-])c2C)cc1,i,i,i,i,i,i
O=C(C1CCN(Cc2nc(Cc3cccc(F)c3)no2)CC1)N1CCOCC1,i,i,i,i,i,i
O=C(NCCCn1ccnc1)NC(C(F)(F)F)C(F)(F)F,i,i,i,i,i,i
O=C(COc1ccc(S(=O)(=O)N2CCOCC2)cc1)NCc1ccccn1,nt,i,nt,nt,nt,nt
Cc1[nH][nH]c(=O)c1C(c1ccc(-c2ccc(C(=O)O)cc2)o1)c1c(C)[nH][nH]c1=O,i,i,i,i,i,i
Nc1ccccc1Nc1cccc(C(F)(F)F)c1,i,i,i,i,i,i
CCOC(=O)c1c(C)n(-c2ccc(C)cc2)c2ccc(OCC(O)CN3CCN(C)CC3)cc12 (stereo not drawn),i,i,i,i,100,i
Cn1nc(-c2ccc(Cl)cc2)c2cc(C(=O)NCCCN3CCCC3)sc21,i,i,i,i,100.5,i
SMILES,G6PDH CS,PfGluPho inh,Diaphorase inh,Diaphorase act,L major viab,Redox H2O2 prof
CCOC(=O)CN1C(=O)S/C(=C/c2ccc(O)c([N+](=O)[O-])c2)C1=O,i,i,i,i,51.8,i
Cc1cc(C)c(C#N)c(SCC(=O)C(C)(C)C)n1,i,i,i,i,77,i
COc1cccc(OCCn2cc(C=O)c3ccccc32)c1,nt,i,nt,nt,nt,nt
N#Cc1c(-c2ccccc2)c(-c2ccccc2)n(Cc2ccco2)c1NC(=O)c1cccs1,i,i,i,i,61.9,i
Cc1ccc(NC(=O)C(C)OC(=O)/C=C/c2ccccc2)cc1 (stereo not drawn),nt,i,nt,nt,nt,nt
CCCCC(=O)Nc1cccc(NC(=S)NC(=O)Cc2ccccc2)c1,i,i,i,i,52,i
Cc1ccc(NS(=O)(=O)c2cc(NC(=O)C(C)Oc3ccccc3)ccc2C)c(C)c1 (stereo not drawn),i,i,i,i,98,i
COc1ccc(C2CC(c3cccc(C)c3)n3nc(N)nc3N2)cc1 (stereo not drawn),i,i,i,i,86,i
O=C(O)c1ccc(COc2ccccc2Cl)cc1,i,i,i,i,i,i
Nc1nc(=S)[nH]c2c1C1(CCCCC1)Cc1ccccc1-2,i,i,53,i,i,i
CC(C)(C)n1nnnc1C(c1ccc(C(F)(F)F)cc1)N(Cc1ccccc1)Cc1ccco1 (stereo not drawn),i,i,i,i,i,i
Cc1cnc(C(=O)N2CCN(S(=O)(=O)c3cccc(Br)c3)CC2)cn1,nt,i,nt,nt,nt,nt
Cc1ccc(NS(=O)(=O)c2ccc(Br)cc2)nc1,i,i,i,i,i,i
CS(=O)(=O)c1ccc(C(=O)NCCN2C(=O)S/C(=C\c3cccnc3)C2=O)cc1[N+](=O)[O-],i,i,i,i,74,i
Cc1ccc2[nH]c(=O)c3cc(C(=O)N4CCN(C(=O)c5ccco5)CC4)sc3c2c1,i,i,60,i,i,i
CN1C2C=C3C(C#N)=C(N)C(C#N)(C#N)C(c4ccc(Br)cc4)C3C1CC2 (stereo not drawn),i,i,i,i,98,i
S=C(NN=C(C1CC1)C1CC1)Nc1ccccc1,i,i,i,i,67,i
Cc1ccc(N(NC(=O)C(O)(c2ccccc2)c2ccccc2)C(=O)CCl)cc1,i,i,i,i,88,i
O=C(Cc1cn(Cc2cccc(Cl)c2)c2ccccc12)N1CCCCCC1,i,i,i,i,98.8,i
CSc1ccc(-c2nc(CSCC(=O)NCCCN3CCOCC3)c(C)o2)cc1,i,i,i,i,i,i
N#CC1=C(N)NC(SCC(=O)O)=C(C#N)C12CCCC2,i,i,i,i,i,i
CN(C)C(CNc1ncccn1)c1ccccc1 (stereo not drawn),nt,i,nt,nt,nt,nt
CCOc1ccc(S(=O)(=O)n2ccc(C)n2)cc1,nt,i,nt,nt,nt,nt
CC(=O)N1c2ccc3ccccc3c2C2C=CCC2C1c1ccc(Br)cc1 (stereo not drawn),i,nt,i,i,97,i
Cc1cc(C)cc(-n2c(C)cc(/C=C3\C(=N)N4N=C(CC(C)C)SC4=NC3=O)c2C)c1,i,i,i,i,i,i
SMILES,G6PDH CS,PfGluPho inh,Diaphorase inh,Diaphorase act,L major viab,Redox H2O2 prof
NS(=O)(=O)c1ccc(N/N=C/c2ccc(O)cc2O)c([N+](=O)[O-])c1,nt,i,nt,nt,nt,nt
COc1ccc(/C=C/CN2CCN(Cc3ccccc3)C(CCO)C2)cc1 (stereo not drawn),i,i,i,i,i,i
CC1=C(C#N)c2nc(N)c(C#N)c(C)c2/C1=C\c1ccc(C)cc1,i,nt,i,i,100.2,i
O=C(/C=C/c1ccccc1)N1CCN(CCN2C(=O)c3cccc4cccc(c34)C2=O)CC1,i,i,i,i,100,i
O=S(=O)(NCc1cc(-c2ccccc2)no1)c1ccccc1,i,i,i,i,i,i
CNC(=O)c1cc(NC(=O)N(CCC#N)CCN(C(=O)NC(Cc2ccccc2)C(=O)NC(CC(C)C)C(=O)NC)c2ccccc2)ccc1OC (stereo not drawn),nt,i,nt,nt,nt,nt
Cc1cccc(C)c1NC(=O)CCCSc1nnc(-c2ccc(Cl)cc2)n1-c1ccccc1,i,i,i,i,56,i
CCOc1ccc(S(=O)(=O)N2CCOCC2)cc1[N+](=O)[O-],i,i,i,i,i,i
Cc1ccc(NC(=O)C2CC2C)cc1S(=O)(=O)N1CCOCC1 (stereo not drawn),nt,i,nt,nt,nt,nt
